ChEMBL document CHEMBL1148187, “Modified taxols, 9. Synthesis and biological evaluation of 7-substituted photoaffinity analogues of taxol” (J Nat Prod, 1993)
Active and inactive are the calls of the source. The rule behind the calls is not given here.

Legend:
Bos taurus [1] = species: Bos taurus; assay: Induction of bovine brain tubulin polymerization at 40 uM by turbidimetry in presence of 4-morpholine-ethanesulfonate
Summary of the method: (§1)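 Low ionic strength turbidimetry at 350 or 420 nm: 10 μM purified bovine brain tubulin in 0.1 M 4-morpholine-ethanesulfonate (pH 6.9), 0.5 mM MgCl2, 100 μM GTP, 4% DMSO. Baseline at 0°, then temperature stepped to 15° and 37°.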

[2] = Inhibition of bovine brain tubulin depolymerization after 20 mins by turbidimetry; design: species or system Bos taurus
Summary of the method: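 Purified bovine brain tubulin 10 μM (1.0 mg/ml) in 1.0 M monosodium glutamate (pH 6.6), 50 μM GTP, 4% DMSO, with varying analogue concentrations. Temperature jump 0 to 37°, held about 20 min, then reverse jump to 0°. Maximum depolymerization rate read as fall in A350 or A420. IC50 interpolated; at least three independent determinations.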

Bos taurus [3] = species: Bos taurus; assay: Induction of bovine brain tubulin polymerization at 10 uM by turbidimetry at 37 degC in presence of 4-morpholine-ethanesulfonate; summary of the method: as §1
Bos taurus [4] = species: Bos taurus; assay: Induction of bovine brain tubulin polymerization at 10 uM at 0 degC by turbidimetry at lower temperature in presence of glutamate; settings: in the assay text read “at 15 degC” for “at 0 degC”
Summary of the method: (§2)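 Turbidimetry at 350 or 420 nm of 10 μM purified bovine brain tubulin in 1.0 M monosodium glutamate (pH 6.6), 50 μM GTP, 4% DMSO. Baseline at 0°, then stepped temperatures: 15°, 37°, then down to 10° and 0° to follow depolymerization.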

Bos taurus [5] = species: Bos taurus; assay: Induction of bovine brain tubulin depolymerization at 10 uM by turbidimetry in presence of glutamate; summary of the method: as §2
Bos taurus [6] = species: Bos taurus; assay: Induction of bovine brain tubulin polymerization at 10 uM by turbidimetry at 15 degC in presence of 4-morpholine-ethanesulfonate
Summary of the method: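 Purified bovine brain tubulin at 10 μM (1.0 mg/ml) in 0.1 M 4-morpholine-ethanesulfonate (pH 6.9) with 0.5 mM MgCl2, 100 μM GTP, 4% (v/v) DMSO, and agent at 10 μM. Baseline was read at 0°, the controller was then set to 15°, and later temperature steps followed. Polymerization was followed by turbidity at 350 or 420 nm.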

| Activity (Bos taurus [1]) | IC50 [2] [nM] | Activity (Bos taurus [3]) | Activity (Bos taurus [4]) | Activity (Bos taurus [5]) [%] | Activity (Bos taurus [6]) | SMILES |
| --- | --- | --- | --- | --- | --- | --- |
| inactive | 650 |  |  |  |  | CC(=O)O[C@H]1C(=O)[C@]2(C)[C@@H](OC(=O)c3ccccc3)C[C@H]3OC[C@@]3(OC(C)=O)[C@H]2[C@H](OC(=O)c2ccccc2)[C@]2(O)C[C@H](OC(=O)[C@H](O)[C@@H](NC(=O)c3ccccc3)c3ccccc3)C(C)=C1C2(C)C [PACLITAXEL C7 BENZOIC ACID ESTER] |
|  | 420 | Active | Active | < 50 | inactive | CC(=O)O[C@H]1C(=O)[C@@]2(C)[C@H]([C@H](OC(=O)c3ccccc3)[C@]3(O)C[C@H](OC(=O)[C@H](O)[C@@H](NC(=O)c4ccccc4)c4ccccc4)C(C)=C1C3(C)C)[C@]1(OC(C)=O)CO[C@@H]1C[C@@H]2O [PACLITAXEL] |
